The results in this text go back to ChEMBL document CHEMBL4513216, “Probing the Open Global Health Chemical Diversity Library for Multistage-Active Starting Points for Next-Generation Antimalarials” (ACS Infect Dis, 2020).

The series is described as follows: Toxicity liver stage against HepG2, at 10uM. The settings on record: human, HepG2-A16-CD81EGFP cells; read-out: INHIBITION
In kind it is cell-based. Also noted: test concentration 10 uM, cell line HepG2-A16-CD81EGFP. Summed up:
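Uninfected HepG2-A16-CD81EGFP cells, 3 × 10^3 per well, 1536-well, plated on prespotted compound at 10 μM final, parasite-free screening media added to match infected plates; puromycin 10 μM positive, DMSO 0.5% negative; run in parallel with 48 h PbLuc assay at 37 °C, 5% CO2; viability by CellTiter-Glo luminescence, normalized to controls.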
As to `COCCNC(=O)c1cc(S(=O)(=O)N2CCCC2)cs1`, the cytotoxicity at 10 µM came out at 6.15%.

On to `COc1ccc(Oc2cccc(C#N)n2)cc1CN1CCCC1`, for which the cytotoxicity at 10 µM was -1.86%. In the case of `Cc1ccc(-c2ccnc(N[C@H]3COC[C@@H]3N3CCCCC3)n2)c(C)n1` it was 3.46%; in that of `COCC(=O)N1CCCCC1c1nc(CN(C)C(C)=O)cc(N(C)C)n1` (configuration not stated), 3.37%; in that of `CC(C)Cc1noc(CN(C)C2CCS(=O)(=O)C2)n1` (configuration not stated), 5.7%. In the case of `CNC(=O)c1cn[nH]c1C1CCN(Cc2sccc2C)C1` (configuration not stated) it was -21.2%. Then `CC(C)c1nn(C)c(N(C)C)c1CNC1CCOc2c(F)cccc21` (configuration not stated), with -1.99%; and `COc1cccc(N2CCC(CNC(=O)N(C)Cc3ccco3)C2)c1` (configuration not stated), with -130%; and `CCc1noc(C(C)N(C)CC(=O)Nc2ccccc2Cl)n1` (configuration not stated), with -0.0195%. For `Cc1ccc(C2CCCN2Cc2nc3c(cnn3C)c(=O)[nH]2)cc1C` (configuration not stated), the cytotoxicity at 10 µM is -0.858%. Then `O=C(NCCC(O)c1ccoc1)Nc1cccs1` (configuration not stated), with -2.55%; and `CCNc1nnc(SCc2nnc(C(C)(C)C)o2)s1`, with -1.79%.

In the case of `COCCC(C)NC(=O)N1CCSC(C)(C)C1` (configuration not stated), the cytotoxicity at 10 µM is -3.94%. In the case of `Cc1nc(NC(=O)NCc2nc3cccc(C)c3n2C)oc1C` it was -6.71%; in that of `CC(O)c1cn(Cc2ccccc2)nn1` (configuration not stated), 7.62%. With `Cc1cc(CN2CCN(C(=O)Cc3ccccc3F)CC2)on1`, the cytotoxicity at 10 µM is -4.02%. With `O=c1cccnn1CC1CN(CC2CCCC2)Cc2nccn2C1` (configuration not stated), the cytotoxicity at 10 µM stood at 5.03%.

Turning to `Cc1ccc(CN2C[C@H](N(C)Cc3cncnc3)[C@H]3OCCC[C@H]32)o1`, the cytotoxicity at 10 µM was -149%. Then `Cc1ccc(-c2nc(CC(=O)NCC(C)N3CCOCC3)cs2)o1` (configuration not stated), with -47.5%. With `CS(=O)(=O)NCC1CCCN(C(=O)c2cc3ccccc3o2)C1` (configuration not stated), the cytotoxicity at 10 µM was -1.82%. In the case of `Cc1cccnc1CC(C)NC1CCSCC1` (configuration not stated) it was 2.28%. In the case of `CC(C)N(CC(=O)O)Cc1cccc(Br)c1` it was -8.67%; in that of `CCOCCCNC(=O)NCc1c(C)nn(C)c1C`, -5.28%; in that of `COCCO[C@H]1CCN(Cc2cccnc2)[C@H]1Cc1cccnc1`, 0.0623%. In the case of `Cc1csc(CN(CC2CCCO2)C(=O)c2ccc(C)nc2C)n1` (configuration not stated) it was -1.19%.

Consider `COC(=O)C1CCCN1C(=O)c1ccc(Br)cc1F` (configuration not stated), for which the cytotoxicity at 10 µM was found to be 2.96%. For the compound `COc1ccc(-c2noc(Cn3cnc(C)c3)n2)c(OC)c1OC`, the cytotoxicity at 10 µM is -13.2%. Regarding `COCCC1COC2(CCN(C(=O)c3ccncc3)CC2)C1` (configuration not stated), the cytotoxicity at 10 µM is -74.9%.

In the case of `CC(=O)N1C[C@@H](c2ccsc2)[C@@H]2CN(Cc3ccccc3C)CC[C@@H]21`, the cytotoxicity at 10 µM is -5%. Then `COc1ccc2c(c1)CN(Cc1nc3c(cnn3C)c(=O)[nH]1)CC2`, with -8.57%. In the case of `COCc1cncc2c1CCN(Cc1cnn(C)c1)C2`, the cytotoxicity at 10 µM was -0.287%. `CCn1c(Cn2cncn2)nnc1C1CCN(CC2[C@H]3CNC[C@@H]23)CC1` (some centres not stated): the cytotoxicity at 10 µM was 6.77%.

Turning to `Cc1ccc(-c2noc([C@@H]3Cc4nc[nH]c4CN3)n2)cc1`, the cytotoxicity at 10 µM was found to be 0.676%.

Turning to `O=C([C@H]1C[C@H]2OCC[C@H]2N(C(=O)c2ccnnc2)C1)N1CCCCO1`, the cytotoxicity at 10 µM amounted to 4%. Take `COCCN1CCCC2(CCN(c3cccc(C(F)(F)F)n3)C2)C1=O` (configuration not stated): the cytotoxicity at 10 µM was 3.84%.

Take `CC(C)Cc1cn(C2CCN(C(C)CC3CC3)CC2)nn1` (configuration not stated): the cytotoxicity at 10 µM is -2.9%.

On to `Cc1ccc(CN2CC[C@H]3OCC[C@@H](C(=O)NCC4CC4)[C@@H]3C2)s1`, for which the cytotoxicity at 10 µM was -0.53%.

For `Cn1ccc(C(=O)N2C[C@@H]3CCN(c4cccnc4)C[C@@H]3C2)n1`, the cytotoxicity at 10 µM is -106%. Then `CC(C)NC(=O)N1CCCC2(CCN(c3ccccc3)C2=O)C1` (configuration not stated), with -2.22%; and `C=Cn1ncc(CN2C[C@@H]3CCCN3C[C@@H]2CCSC)c1C`, with 0.026%.

Take `CCc1nc(C2CCCN2CC(=O)Nc2cc(C)no2)no1` (configuration not stated): the cytotoxicity at 10 µM was -1.68%. As to `CNC(=O)NC(=O)C(C)N(C)CCCc1cc(-c2ccccc2)no1` (configuration not stated), the cytotoxicity at 10 µM was -11.6%. Regarding `Cn1cc(CC(=O)N2CCCC(n3cncn3)C2)cn1` (configuration not stated), the cytotoxicity at 10 µM was -3.54%.

Consider `CC(C)Oc1ccc(CN2CCCC(N3CCOCC3)C2)cc1CO` (configuration not stated), for which the cytotoxicity at 10 µM turned out to be 1.48%. Then `Cc1nn(C)c2nc(NCCN3CCCC(C(N)=O)C3)sc12` (configuration not stated), with 0.739%. In the case of `c1cncc(C2COC3(CCN(CC4CC4)CC3)C2)c1` (configuration not stated) it was -14.9%. Then `CN1CCCN(Cn2nc(-c3ccccc3F)ccc2=O)CC1`, with 9.77%; and `CCN(CCNC(=O)c1cccc(C)c1C)C1CC1`, with 3.43%; and `CNc1cc2c(nn1)CCN(C(=O)c1coc(Br)c1)C2`, with -13.6%. For the compound `CCCc1nc(Nc2cccc(C(N)=O)c2)c2c(n1)c(C)nn2CC`, the cytotoxicity at 10 µM is 3.31%.

As for `CS(=O)(=O)NC1CCCN(C(=O)Nc2cccnc2N2CCCC2)C1` (configuration not stated), the cytotoxicity at 10 µM is -131%.

For the compound `c1cncc(-c2nccc(CN3CCC(N4CCCCC4)CC3)n2)c1`, the cytotoxicity at 10 µM is -26%.

As to `CCc1cnc(N2CC[C@@H]3CN(C(=O)c4ccco4)CCO[C@@H]3C2)nc1`, the cytotoxicity at 10 µM was found to be 9.22%. Then `O=S(=O)(NC[C@]12COC[C@H]1CN(CCc1ccccc1)C2)C1CC1`, with 12.7%. With `COCCN1CC=C(c2cccc(OC)c2)CC1`, the cytotoxicity at 10 µM was found to be 6.45%. For the compound `C[C@@H]1CN(C2CCN(c3ccccc3F)CC2)C[C@]1(C)O`, the cytotoxicity at 10 µM is -2.19%.

For `COCC(=O)NC(CC(C)C)c1nc2cccnc2n1C` (configuration not stated), the cytotoxicity at 10 µM turned out to be 15.2%. In the case of `COc1ccc(S(=O)(=O)N2CCC(OCc3ccccn3)C2)cc1Br` (configuration not stated), the cytotoxicity at 10 µM was found to be 2.24%.

Take `O=C1CN(C(=O)C2CCOCC2)CCN1Cc1ccc(Cl)cc1`: the cytotoxicity at 10 µM was -146%.

For the compound `Cc1ccc(N2CCC3(CCN(C(=O)c4ccsc4)CC3)C2)nn1`, the cytotoxicity at 10 µM stood at 4%.

As to `Cc1cnn(CC2CCCN2Cc2cc(=O)n3c(C)csc3n2)c1` (configuration not stated), the cytotoxicity at 10 µM was -2.11%. In the case of `COc1ccc(CN(C)[C@@H]2CN(S(=O)(=O)C(C)C)C[C@H]2O)cc1` it was 0.465%.

Consider `CCc1ccc(CN2CCCC(CO)(CCOC)C2)cc1` (configuration not stated), for which the cytotoxicity at 10 µM was -0.26%. With `c1cncc(-c2noc(CN3CCCC(Cn4cncn4)C3)n2)c1` (configuration not stated), the cytotoxicity at 10 µM is -2.18%. Then `Cc1ccsc1CN(CCN(C)C)C(=O)c1cc2ccccc2[nH]1`, with -139%; and `Cc1cccc2cc(C(=O)N3CCN(S(=O)(=O)N(C)C)CC3)n(C)c12`, with 7.39%. Take `COCCOc1cccc(C(=O)N2CCCCC2c2nccs2)c1` (configuration not stated): the cytotoxicity at 10 µM was -9.5%. Then `CN(CCc1ccccn1)C(=O)C(c1cccnc1)N1CCOCC1` (configuration not stated), with 2.03%; and `O=C(c1ccco1)N1CCCC2(CN(Cc3cccs3)CCO2)C1` (configuration not stated), with -2.3%. Then `CNC(=O)c1sc2ncccc2c1C1CCN(C(=O)CCOC)C1` (configuration not stated), with 6.42%; and `COc1ccc(CN2CCn3cc(CN4CCN(C)CC4)nc3C2)cc1`, with -0.00161%; and `COC1CC2(CCN(Cc3ccc4c(c3)OCO4)CC2)C1`, with 3.07%. For the compound `Cc1cccc(C(=O)N2Cc3ccccc3C3(CCN(C)CC3)C2)n1`, the cytotoxicity at 10 µM was -73.5%. `COCCNC(=O)NCc1cc(-c2cccs2)n(C2CCCC2)n1`: the cytotoxicity at 10 µM is -10.5%.

As for `CCOc1ccccc1CN(CC)Cc1ccc(S(C)(=O)=O)cc1`, the cytotoxicity at 10 µM is -4.6%. In the case of `Cc1nn(CC(=O)O)c2nccc(-c3ccc(F)cc3)c12` it was -4.17%; in that of `O=C(O)c1c(-c2ccoc2)ncc2c1CCN(C1CCOC1)C2` (configuration not stated), 17%. In the case of `O=S1(=O)c2ccccc2C(O)CN1CCO` (configuration not stated) it was 2.37%. In the case of `COCCN(C)C[C@@H]1CN(C(=O)NC2CCCCC2)C[C@@H]1CO` it was 3.41%; in that of `Cc1nc(-c2ccccc2)c(C(=O)N2CCC3(CC(=O)NC3=O)C2)s1` (configuration not stated), -3.89%; in that of `CS(=O)(=O)CC1CCCN(c2ncnc3c2Cc2ccccc2OC3)C1` (configuration not stated), -7.41%. With `CNS(=O)(=O)c1cccc(C(C)NCc2ccsc2)c1` (configuration not stated), the cytotoxicity at 10 µM was found to be 2.45%. In the case of `CC(Cn1cccn1)Nc1cnc2ccccc2n1` (configuration not stated) it was -7.67%. Then `COCCN(Cc1cnn(C)c1)C(=O)C1COc2c(cccc2OC)C1` (configuration not stated), with -11.9%; and `O=C(Cc1cccs1)NCC1COCc2c(-c3ccoc3)nnn2C1` (configuration not stated), with 19%. Take `Fc1cccc(Cl)c1CNCCCOc1ccccn1`: the cytotoxicity at 10 µM was -3.33%.

Regarding `Cc1nsc(NC(=O)N2CCN(Cc3ccccc3F)C(=O)C2)n1`, the cytotoxicity at 10 µM is -4.25%. Then `CN(C(=O)C1CC(=O)N(CCc2ccccc2)C1)c1nccs1` (configuration not stated), with 9.89%; and `Cc1ccc2cc(C3(O)CCN(C(=O)CN4CCCC4)CC3)ccc2n1`, with 2.57%; and `Cn1cc(-c2cc(C(F)F)n3nc(CCC(=O)O)nc3n2)cn1`, with 1.61%.

Regarding `CC(C)COCC1CN(Cc2ccco2)Cc2ncn(C)c21` (configuration not stated), the cytotoxicity at 10 µM worked out at 4.24%. Then `CCN(C(=O)CN1CCCC1c1c(C)nn(C)c1OC)C1CC1` (configuration not stated), with -0.54%; and `CN1CCN(C(=O)[C@H]2C[C@H]3[C@H](CCN3Cc3nccs3)O2)CC1`, with 1.73%.

For the compound `CCc1nc(C)c(C(=O)NCCNc2ncccn2)s1`, the cytotoxicity at 10 µM was -2.16%.

Turning to `C[C@H]1CN(C(=O)c2cccc(F)c2Cl)CCN1S(C)(=O)=O`, the cytotoxicity at 10 µM is -13.5%. Then `CNC(=O)CCN1CCCCCC1c1ccc(C)o1` (configuration not stated), with -10.2%; and `COc1ccc(NC(=O)CSC(F)(F)F)cn1`, with -96.6%.
